Results on 15 compounds are retold here after PubChem BioAssay AID623942 (The Scripps Research Institute Molecular Screening Center, 2012).

Active and inactive are the calls of the source.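 How the source made its calls: active means IC50 at or below 50 µM; inactive means IC50 above 50 µM.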 Bounds are passed on as bounds.

The test addresses RecBCD enzyme subunit RecC (Escherichia coli (strain K12)) + RecBCD enzyme subunit RecB (Escherichia coli (strain K12)) (UniProt P07648+P08394). In words: Chi-specific cleavage inhibition potency, RecBCD – biochemical, radioactive gel readout, counter-screen for AddAB inhibitor project, dose response (AID 623942). To be noted: purified RecBCD, Chi cutting/unwinding. In short, it runs like this: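 Test system – purified E. coli RecBCD · Quantity – 0.15 nM RecBCD · Reagent – 0.1 nM labeled Chi+F DNA plus 5 mM ATP · Timing – 1 min at 37 °C · Signal – gel autoradiography of 32P-labeled DNA products · Evaluation – IC50 from loss of 1.46 kb Chi-cut fragment versus DMSO · Benchmarks – DMSO control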
(Counterscreens check selectivity or assay interference.)

RecBCD enzyme subunit RecC (Escherichia coli (strain K12)) + RecBCD enzyme subunit RecB (Escherichia coli (strain K12)), sequence (P07648 whole entry, looked up, the tested form may be a part): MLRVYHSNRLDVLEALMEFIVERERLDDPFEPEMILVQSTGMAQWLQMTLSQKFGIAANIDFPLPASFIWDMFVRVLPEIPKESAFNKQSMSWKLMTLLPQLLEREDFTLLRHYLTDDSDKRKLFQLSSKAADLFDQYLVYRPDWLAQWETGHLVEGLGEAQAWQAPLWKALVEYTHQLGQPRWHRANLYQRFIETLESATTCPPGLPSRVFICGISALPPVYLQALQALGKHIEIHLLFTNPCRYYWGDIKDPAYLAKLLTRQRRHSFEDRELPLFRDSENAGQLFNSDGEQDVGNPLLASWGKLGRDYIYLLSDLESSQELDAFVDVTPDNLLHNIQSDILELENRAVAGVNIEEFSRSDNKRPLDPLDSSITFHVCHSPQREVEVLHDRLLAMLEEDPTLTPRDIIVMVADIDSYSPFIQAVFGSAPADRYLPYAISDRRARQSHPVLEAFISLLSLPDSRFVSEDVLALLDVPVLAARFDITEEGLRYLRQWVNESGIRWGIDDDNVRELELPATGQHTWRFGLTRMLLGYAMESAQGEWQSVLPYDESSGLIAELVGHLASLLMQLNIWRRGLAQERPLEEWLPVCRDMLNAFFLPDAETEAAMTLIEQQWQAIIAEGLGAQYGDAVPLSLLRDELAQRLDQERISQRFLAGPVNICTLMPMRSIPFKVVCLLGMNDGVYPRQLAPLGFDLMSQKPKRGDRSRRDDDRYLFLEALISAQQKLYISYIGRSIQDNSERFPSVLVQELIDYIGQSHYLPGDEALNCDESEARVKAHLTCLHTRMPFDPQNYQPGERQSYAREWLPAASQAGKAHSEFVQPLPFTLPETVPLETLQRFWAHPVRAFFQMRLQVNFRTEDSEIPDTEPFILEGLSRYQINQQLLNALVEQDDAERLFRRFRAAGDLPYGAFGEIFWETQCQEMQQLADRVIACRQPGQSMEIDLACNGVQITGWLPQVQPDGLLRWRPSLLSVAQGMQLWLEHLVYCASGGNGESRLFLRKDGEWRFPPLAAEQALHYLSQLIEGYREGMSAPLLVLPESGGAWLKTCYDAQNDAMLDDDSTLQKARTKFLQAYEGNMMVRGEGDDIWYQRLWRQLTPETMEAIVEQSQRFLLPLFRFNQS
RecBCD enzyme subunit RecC (Escherichia coli (strain K12)) + RecBCD enzyme subunit RecB (Escherichia coli (strain K12)), sequence (P08394 whole entry, looked up, the tested form may be a part): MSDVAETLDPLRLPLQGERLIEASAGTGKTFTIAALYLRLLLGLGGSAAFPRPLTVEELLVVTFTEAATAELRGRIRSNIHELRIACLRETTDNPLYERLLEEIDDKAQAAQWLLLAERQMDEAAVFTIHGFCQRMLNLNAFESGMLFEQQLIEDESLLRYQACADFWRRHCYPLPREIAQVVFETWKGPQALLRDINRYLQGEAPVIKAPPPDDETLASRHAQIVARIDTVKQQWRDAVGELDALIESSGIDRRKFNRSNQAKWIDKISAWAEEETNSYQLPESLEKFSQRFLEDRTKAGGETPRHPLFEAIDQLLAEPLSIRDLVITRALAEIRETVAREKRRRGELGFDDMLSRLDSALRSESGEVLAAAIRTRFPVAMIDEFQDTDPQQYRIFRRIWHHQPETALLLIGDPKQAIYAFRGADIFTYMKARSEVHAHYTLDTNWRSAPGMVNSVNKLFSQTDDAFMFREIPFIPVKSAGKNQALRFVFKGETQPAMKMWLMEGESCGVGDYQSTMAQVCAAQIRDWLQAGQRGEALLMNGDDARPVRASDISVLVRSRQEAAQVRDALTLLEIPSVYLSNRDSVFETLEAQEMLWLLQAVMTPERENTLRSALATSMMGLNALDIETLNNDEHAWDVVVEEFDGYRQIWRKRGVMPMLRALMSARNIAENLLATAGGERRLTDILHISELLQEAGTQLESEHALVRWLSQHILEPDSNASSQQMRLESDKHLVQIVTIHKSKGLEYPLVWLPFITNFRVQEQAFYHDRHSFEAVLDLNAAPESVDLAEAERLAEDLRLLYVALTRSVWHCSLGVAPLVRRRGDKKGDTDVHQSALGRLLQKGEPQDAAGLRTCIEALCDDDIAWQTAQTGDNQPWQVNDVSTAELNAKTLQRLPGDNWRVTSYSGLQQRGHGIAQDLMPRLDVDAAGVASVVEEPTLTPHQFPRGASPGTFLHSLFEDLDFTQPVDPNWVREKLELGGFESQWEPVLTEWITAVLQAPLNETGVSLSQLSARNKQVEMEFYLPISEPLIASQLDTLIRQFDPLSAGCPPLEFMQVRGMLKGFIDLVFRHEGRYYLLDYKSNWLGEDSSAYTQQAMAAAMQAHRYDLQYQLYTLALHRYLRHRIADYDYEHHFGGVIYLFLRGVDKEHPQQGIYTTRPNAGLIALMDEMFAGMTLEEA

In the case of `NC(=O)c1ccsc1NC(=O)COC(=O)c1ccc([N+](=O)[O-])o1`, the IC50 result was “inactive”.
The same measure for `O=C(NCc1cccnc1)c1ccc([N+](=O)[O-])o1`: > 500 µM (inactive); for `Cc1ccc2nc(/C(C#N)=C\c3ccc([N+](=O)[O-])o3)[nH]c2c1`: 38 µM.
The same measure for `O=C(OCC(=O)c1cccs1)c1ccc([N+](=O)[O-])o1`: > 500 µM (inactive).
In the case of `CCn1cc(C(=O)O)c(=O)c2cc(F)c(N3CCN(C(=S)Nc4ccccc4C(F)(F)F)CC3)cc21`, the half-maximal inhibitory concentration (IC50) was 20 µM.
On to `N#Cc1c(NC(=O)c2ccc([N+](=O)[O-])o2)sc2c1CCC2`, for which the IC50 is 20 µM.
Then `C=CCn1c(Sc2ncc([N+](=O)[O-])s2)n[nH]c1=O`, with > 500 µM (inactive).
As to `O=C(Nc1ccc(N2CCOCC2)cc1)c1ccc([N+](=O)[O-])o1`, the IC50 entry was “inactive”.
As to `O=C(Nc1ncccn1)c1ccc([N+](=O)[O-])o1`, the half-inhibitory concentration (IC50) was 49 µM.
As for `CC(=O)Nc1ccc2nc(NC(=O)c3ccc([N+](=O)[O-])o3)sc2c1`, the IC50 was > 500 µM (inactive).
Consider `O=C(Nc1cccc(NC(=O)c2ccccc2Cl)c1)c1ccc([N+](=O)[O-])o1`, for which the half-inhibitory concentration (IC50) was 20 µM.
Regarding `CCn1cc(C(=O)O)c(=O)c2cnc(N3CCN(C(=S)Nc4ccccc4C(F)(F)F)CC3)nc21`, the IC50 is 10 µM.
`CCn1cc(C(=O)O)c(=O)c2cnc(N3CCN(C(=S)Nc4cccc(C(F)(F)F)c4)CC3)nc21`: the concentration for half-maximal inhibition (IC50) is 0.6 µM.
Then `CCn1cc(C(=O)O)c(=O)c2cc(F)c(N3CCN(C(=S)Nc4cccc(C(F)(F)F)c4)CC3)cc21`, with 0.6 µM.
Then `Cc1cccnc1NC(=O)c1ccc([N+](=O)[O-])o1`, with > 500 µM (inactive).

One may read the IC50 as the concentration that inhibits the measured activity by half.
